Results: ChEMBL document CHEMBL1126775, “A pharmacological, crystallographic, and quantum chemical study of new inotropic agents” (J Med Chem, 1993)
Values joined by “and” are separate entries in the source; they are usually repeats but may differ in a detail not shown here. Identical values can stand only once.

Key:
[1] = species: Cavia porcellus; assay: Effect on inotropic response to 3 x 10 e-5 8-phenyltheophylline in electrically driven left atrium from reserpine-treated guinea pigs; format: functional, Cardiac atrium
How it was run: (§1)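 Paced left atrium (1.5 Hz, 0.5 g load) from reserpine-pretreated guinea pigs. Test agent (10^-4 or 5×10^-5 M) added to perfusion 10 min before cumulative 8-phenyltheophylline (10^-6–10^-4 M). Developed tension as % increase over control. Mean ± SEM of four assays from four experiments; Student's t test against atria without the test agent.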

[2] = species: Cavia porcellus; assay: Effect on inotropic response to 10 e-6 8-phenyltheophylline in electrically driven left atrium from reserpine-treated guinea pigs at 10 e-4 M; format: functional, Cardiac atrium; how it was run: as §1
[3] = species: Cavia porcellus; assay: Effect on inotropic response to 10 e-4 8-phenyltheophylline in electrically driven left atrium from reserpine-treated guinea pigs at 10 e-4 M; format: functional, Cardiac atrium; how it was run: as §1
[4] = species: Cavia porcellus; assay: Effect on frequency rate of spontaneously beating atria from reserpine treated guinea pigs at the concentration of 5 x 10 e-5 M (negative chronotropic ionotropic effect)
[5] = species: Cavia porcellus; assay: Effect on inotropic response to 10 e-4 8-phenyltheophylline in electrically driven left atrium from reserpine-treated guinea pigs; format: functional, Cardiac atrium; how it was run: as §1
[6] = Logarithm of the sum of contributions of each atom to the total lipophilicity of the molecule; format: physicochemical; settings: octanol/water
[7] = species: Cavia porcellus; assay: Effect on inotropic response to 10 e-6 8-phenyltheophylline in electrically driven left atrium from reserpine-treated guinea pigs at 5 x 10 e-5 M; format: functional, Cardiac atrium; how it was run: as §1
[8] = species: Cavia porcellus; assay: Effect on contractile force of spontaneously beating atria from reserpine treated guinea pigs at the concentration of 10 e-4 M (negative ionotropic effect); format: functional
[9] = species: Cavia porcellus; assay: Effect on inotropic response to 3 x 10 e-6 8-phenyltheophylline in electrically driven left atrium from reserpine-treated guinea pigs at 10 e-4 M; format: functional, Cardiac atrium; how it was run: as §1
[10] = species: Cavia porcellus; assay: Effect on inotropic response to 10 e-5 8-phenyltheophylline in electrically driven left atrium from reserpine-treated guinea pigs; format: functional, Cardiac atrium; how it was run: as §1
[11] = species: Cavia porcellus; assay: Effect on inotropic response to 3x 10 e-5 8-phenyltheophylline in electrically driven left atrium from reserpine-treated guinea pigs at 5 x 10 e-5 M; format: functional, Cardiac atrium; how it was run: as §1
[12] = species: Cavia porcellus; assay: Effect on inotropic response to 3 x 10 e-6 8-phenyltheophylline in electrically driven left atrium from reserpine-treated guinea pigs at 5 x 10 e-5 M; format: functional, Cardiac atrium; how it was run: as §1
[13] = species: Cavia porcellus; assay: Effect on frequency rate of spontaneously beating atria from reserpine treated guinea pigs at the concentration of 5 x 10 e-4 M (negative chronotropic ionotropic effect); format: functional
[14] = species: Cavia porcellus; assay: Effect on contractile force of spontaneously beating atria from reserpine treated guinea pigs at the concentration of 5x 10 e-4 M (negative ionotropic effect); format: functional
[15] = species: Cavia porcellus; assay: Effect on inotropic response to 10 e-5 8-phenyltheophylline in electrically driven left atrium from reserpine-treated guinea pigs at 5 x 10 e-5 M; format: functional, Cardiac atrium; how it was run: as §1
[16] = species: Cavia porcellus; assay: Effect on contractile force of spontaneously beating atria from reserpine treated guinea pigs at the concentration of 2 x 10 e-3 M (negative ionotropic effect); format: functional
[17] = species: Cavia porcellus; assay: Effect on contractile force of spontaneously beating atria from reserpine treated guinea pigs at the concentration of 5x 10 e-5 M (negative ionotropic effect); format: functional
[18] = species: Cavia porcellus; assay: Effect on inotropic response to 10 e-4 8-phenyltheophylline in electrically driven left atrium from reserpine-treated guinea pigs at 5 x 10 e-5 M; format: functional, Cardiac atrium; how it was run: as §1
[19] = species: Cavia porcellus; assay: Effect on contractile force of spontaneously beating atria from reserpine treated guinea pigs at the concentration of 10 e-5 M (negative ionotropic effect); format: functional
[20] = species: Cavia porcellus; assay: Effect on frequency rate of spontaneously beating atria from reserpine treated guinea pigs at the concentration of 10 e-4 M (negative chronotropic ionotropic effect); format: functional
[21] = species: Cavia porcellus; assay: Effect on frequency rate of spontaneously beating atria from reserpine treated guinea pigs at the concentration of 10 e-3 M (negative chronotropic ionotropic effect); format: functional
[22] = species: Cavia porcellus; assay: Effect on inotropic response to 3 x 10 e-6 8-phenyltheophylline in electrically driven left atrium from reserpine-treated guinea pigs; format: functional, Cardiac atrium; how it was run: as §1
[23] = species: Cavia porcellus; assay: Effect on contractile force of spontaneously beating atria from reserpine treated guinea pigs at the concentration of 10 e-3 M (negative ionotropic effect); format: functional
[24] = species: Cavia porcellus; assay: Effect on inotropic response to 10 e-6 8-phenyltheophylline in electrically driven left atrium from reserpine-treated guinea pigs; format: functional, Cardiac atrium; how it was run: as §1
[25] = species: Cavia porcellus; assay: Effect on inotropic response to 10 e-5 8-phenyltheophylline in electrically driven left atrium from reserpine-treated guinea pigs at 10 e-4 M; format: functional, Cardiac atrium; how it was run: as §1
[26] = species: Cavia porcellus; assay: Effect on inotropic response to 3 x 10 e-5 8-phenyltheophylline in electrically driven left atrium from reserpine-treated guinea pigs at 10 e-4 M; format: functional, Cardiac atrium; how it was run: as §1
[27] = species: Cavia porcellus; assay: Effect on frequency rate of spontaneously beating atria from reserpine treated guinea pigs at the concentration of 2 x 10 e-3 M (negative chronotropic ionotropic effect); format: functional

O=C(c1ccccc1)c1ccc(O)nc1-c1ccccc1 showed an Increase [1] of 14.72%, an Increase [2] of 4.56% and an Increase [3] of 27.05%. For the same compound, the Increase [4] was -4.26% and -9.3%, the Increase [5] was 20.81% and the logP [6] was 3.82. For the same compound, the Increase [7] was 5.7%, the Increase [8] was -24.76% and the Increase [9] was 11.38%. It also gave an Increase [10] of 11.19%, an Increase [11] of 17.41% and an Increase [12] of 8.13%. For the same compound, the Increase [13] was -24.37%, the Increase [14] was -38.32% and the Increase [15] was 14.44%. For the same compound, the Increase [16] was -46.27%, the Increase [17] was -7.3% and the Increase [18] was 25.91%. For the same compound, the Increase [19] was -2.67%, the Increase [20] was -14.92% and the Increase [21] was -32.89%. It also gave an Increase [22] of 7.33%, an Increase [23] of -43.71% and an Increase [24] of 4.27%. For the same compound, the Increase [25] was 18.78%, the Increase [26] was 20.17% and the Increase [27] was -40.57%.
